Laboratory results published in ChEMBL document CHEMBL1129451, “Novel potent sigma 1 ligands: N-[omega-(tetralin-1-yl)alkyl]piperidine derivatives” (J Med Chem, 1996).
pKi: −log10 of the molar value.

What was measured:
[1] = biological target: T1, 5-hydroxytryptamine receptor 1A (Rattus norvegicus, UniProt P19327); test: Binding affinity was tested on 5-hydroxytryptamine 1A receptor using radioligand [3H]5-HT binding assay.
T1 sequence (P19327 whole entry): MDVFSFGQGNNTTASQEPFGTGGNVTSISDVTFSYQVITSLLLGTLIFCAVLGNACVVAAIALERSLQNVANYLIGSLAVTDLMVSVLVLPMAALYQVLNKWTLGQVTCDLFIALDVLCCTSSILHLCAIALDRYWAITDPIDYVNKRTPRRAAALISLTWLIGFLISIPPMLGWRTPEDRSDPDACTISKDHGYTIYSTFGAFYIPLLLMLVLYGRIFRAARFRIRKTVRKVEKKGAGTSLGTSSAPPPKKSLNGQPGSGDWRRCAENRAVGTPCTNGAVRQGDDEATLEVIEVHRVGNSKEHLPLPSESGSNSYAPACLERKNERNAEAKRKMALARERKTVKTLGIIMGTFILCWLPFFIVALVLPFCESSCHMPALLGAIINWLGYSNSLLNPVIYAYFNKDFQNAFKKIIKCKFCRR
How it was run: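 Six to nine drug concentrations, triplicate samples, two to three independent experiments. IC50 converted to Ki by Cheng–Prusoff, with Kd and Bmax from saturation experiments.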

[2] = biological target: D(2) dopamine receptor (Rattus norvegicus) (UniProt P61169); test: (§1) Binding affinity was tested on Dopamine receptor D2 using radioligand [3H]spiroperidol; parameters: concentration or dose not given beside the values
How it was run: (§2)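 Rat striatal membranes labelled with [3H]spiroperidol; (+)-butaclamol defined specific binding. […] Ki by Cheng–Prusoff using Bmax and Kd from saturation experiments. Tested as hydrogen oxalate salts (some hydrochlorides); oxalate interference excluded at highest concentration.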

[3] = biological target: Serotonin 2 (5-HT2) receptor (Rattus norvegicus) (UniProt P30994+P08909+P14842); test: Percentage specific displacement of radioligand [3H]ketanserin from 5-hydroxytryptamine 2 receptor; type: protein assay; parameters: concentration or dose not given beside the values
[4] = biological target: Sigma-1 receptor (Rattus norvegicus); test: Binding affinity was tested on Sigma-1 receptor using radioligand [3H](+)-pentazocine binding assay.
[5] = biological target: Glutamate NMDA receptor; test: Binding affinity was tested on Phencyclidine binding assay.; type: protein-complex assay
How it was run: (§3)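 [3H]phencyclidine binding to rat hippocampus membranes, with (+)-N-allylnormetazocine (SKF 10,047) defining specific binding. […] Ki via Cheng–Prusoff with Bmax and Kd taken from saturation experiments.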

[6] = Binding affinity of compound was tested on Phencyclidine binding assay.
[7] = biological target: T2, D(2) dopamine receptor (Rattus norvegicus, UniProt P61169); test: as §1
How it was run: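 Ki by Cheng–Prusoff using Bmax and Kd from saturation experiments. Tested as hydrogen oxalate salts (some hydrochlorides); oxalate interference excluded at highest concentration.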

[8] = biological target: T2, D(2) dopamine receptor; test: (§4) Binding affinity of compound towards Dopamine receptor D2 was determined in rat striatal homogenate using [3H]- spiperone as radioligand; how it was run: as §2
[9] = biological target: Serotonin 2 (5-HT2) receptor (Rattus norvegicus, UniProt P30994+P08909+P14842); test: Percentage specific displacement of radioligand [3H]-ketanserin from 5-hydroxytryptamine 2 receptor; type: protein assay
[10] = biological target: T3, Glutamate NMDA receptor (Rattus norvegicus) (UniProt P35439+Q00959+Q00960+Q00961+Q62645+Q8VHN2+Q9R1M7); test: Binding affinity of compound was tested on Phencyclidine binding assay.; type: protein-complex assay; how it was run: as §3
[11] = biological target: D(2) dopamine receptor (Rattus norvegicus) (UniProt P61169); test: as §4; how it was run: as §2
[12] = biological target: T3, Glutamate NMDA receptor (Rattus norvegicus); test: Percentage specific displacement of radioligand [3H]phencyclidine from Phencyclidine receptor; type: protein-complex assay
How it was run: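 Rat hippocampus membranes, [3H]phencyclidine radioligand; (+)-N-allylnormetazocine (SKF 10,047) defined specific binding. Percent specific displacement run in triplicate at a single stated compound concentration.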

Sequence of Serotonin 2 (5-HT2) receptor (Rattus norvegicus) (P08909 whole entry, looked up): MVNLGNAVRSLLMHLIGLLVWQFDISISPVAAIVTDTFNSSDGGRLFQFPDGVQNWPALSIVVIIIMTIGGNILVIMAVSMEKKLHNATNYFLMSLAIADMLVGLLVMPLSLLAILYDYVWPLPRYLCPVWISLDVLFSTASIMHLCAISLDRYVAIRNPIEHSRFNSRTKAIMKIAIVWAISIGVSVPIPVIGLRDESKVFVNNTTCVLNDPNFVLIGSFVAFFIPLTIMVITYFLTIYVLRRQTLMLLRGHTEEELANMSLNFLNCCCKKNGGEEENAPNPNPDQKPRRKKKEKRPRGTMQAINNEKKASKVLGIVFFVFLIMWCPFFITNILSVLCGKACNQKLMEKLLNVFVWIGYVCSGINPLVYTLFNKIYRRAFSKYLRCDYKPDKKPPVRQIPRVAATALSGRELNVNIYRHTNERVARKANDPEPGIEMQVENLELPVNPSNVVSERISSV
Sequence of Serotonin 2 (5-HT2) receptor (Rattus norvegicus) (P14842 whole entry, looked up): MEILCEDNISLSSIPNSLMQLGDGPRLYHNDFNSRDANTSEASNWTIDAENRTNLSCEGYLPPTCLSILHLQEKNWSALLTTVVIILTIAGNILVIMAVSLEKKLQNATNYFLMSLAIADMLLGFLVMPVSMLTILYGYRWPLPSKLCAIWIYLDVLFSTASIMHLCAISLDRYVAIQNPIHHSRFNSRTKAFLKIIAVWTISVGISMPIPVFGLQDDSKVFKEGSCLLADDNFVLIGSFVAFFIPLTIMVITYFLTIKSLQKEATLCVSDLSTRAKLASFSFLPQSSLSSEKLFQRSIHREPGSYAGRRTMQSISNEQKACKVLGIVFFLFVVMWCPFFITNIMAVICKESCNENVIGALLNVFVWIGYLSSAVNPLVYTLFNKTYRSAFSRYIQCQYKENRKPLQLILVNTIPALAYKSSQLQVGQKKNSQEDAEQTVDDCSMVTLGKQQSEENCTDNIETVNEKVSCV
Sequence of Serotonin 2 (5-HT2) receptor (Rattus norvegicus) (P30994 whole entry, looked up): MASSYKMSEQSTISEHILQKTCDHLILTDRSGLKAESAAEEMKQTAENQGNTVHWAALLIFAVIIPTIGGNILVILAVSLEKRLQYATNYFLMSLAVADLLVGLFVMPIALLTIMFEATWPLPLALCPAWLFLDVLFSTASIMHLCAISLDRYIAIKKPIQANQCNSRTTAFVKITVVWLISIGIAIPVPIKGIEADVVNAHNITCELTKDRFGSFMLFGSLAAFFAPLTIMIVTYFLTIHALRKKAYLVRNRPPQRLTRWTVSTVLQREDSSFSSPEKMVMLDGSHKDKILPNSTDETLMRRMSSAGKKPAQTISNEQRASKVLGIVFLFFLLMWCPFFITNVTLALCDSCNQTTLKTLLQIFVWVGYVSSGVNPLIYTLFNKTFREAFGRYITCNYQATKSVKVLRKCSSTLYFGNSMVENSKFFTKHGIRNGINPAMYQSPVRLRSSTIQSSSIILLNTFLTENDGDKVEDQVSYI
Sequence of D(2) dopamine receptor (Rattus norvegicus) (P61169 whole entry): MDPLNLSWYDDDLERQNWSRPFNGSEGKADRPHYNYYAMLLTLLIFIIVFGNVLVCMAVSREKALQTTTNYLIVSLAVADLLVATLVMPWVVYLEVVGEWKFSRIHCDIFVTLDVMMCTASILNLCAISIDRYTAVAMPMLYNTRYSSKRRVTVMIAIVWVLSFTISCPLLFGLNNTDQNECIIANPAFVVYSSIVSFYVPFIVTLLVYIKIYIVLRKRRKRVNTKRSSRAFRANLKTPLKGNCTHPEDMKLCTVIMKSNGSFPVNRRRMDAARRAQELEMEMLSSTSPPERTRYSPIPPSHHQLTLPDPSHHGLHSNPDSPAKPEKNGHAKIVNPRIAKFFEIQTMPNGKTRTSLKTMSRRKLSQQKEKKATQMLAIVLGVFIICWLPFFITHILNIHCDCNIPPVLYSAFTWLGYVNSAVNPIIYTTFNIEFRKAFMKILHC
T2 sequence (P61169 whole entry): as above

| Compound | pKi [1] | Displacement [2] [%] | Displacement [3] [%] | Ki [4] [nM] | pKi [5] | also measured |
| --- | --- | --- | --- | --- | --- | --- |
| CCCN(CCC)CCCC1CCCc2ccccc21 (configuration not stated) | 6.40 | 0 | 51 | 6.7 | 4.32 |  |
| C=CCN1CCC2c3cc(O)ccc3CC1C2C (configuration not stated) |  |  |  |  |  | pKi [6]: 6.43 |
| COc1cccc2c1CCCC2CCCN1CCCC(C)(C)C1 (configuration not stated) | 6.05 |  |  |  | 7.47 | pKi [7]: < 5.00 |
| c1ccc2c(c1)CCCC2CCCCN1CCCCC1 (configuration not stated) | < 5.84 | 27 | 64 | 4.7 | 5.25 |  |
| COc1cccc2c1CCCC2CCCN1CCC(Cc2ccccc2)CC1 (configuration not stated) | > 9.85 |  |  |  | < 4.03 | pKi [8]: 5.89 |
| COc1cccc2c1CCCC2CCCN1CCCCC1 (configuration not stated) | < 5.84 |  |  |  | 5.49 | pKi [7]: < 5.73; Ki [9]: > 5520 nM |
| c1ccc2c(c1)CCN(CCCCC1CCCc3ccccc31)C2 (configuration not stated) |  |  |  | 3.7 | < 4.03 |  |
| CCCN(CCC)CCCCC1CCCc2ccccc21 (configuration not stated) | 6.70 | 31 | 66 | 4.7 | 5.00 |  |
| c1ccc(CC2CCN(CCCCC3CCCc4ccccc43)CC2)cc1 (configuration not stated) | 6.55 |  |  | 30 | < 4.03 |  |
| C1=C(CCCCN2CCCCC2)c2ccccc2CC1 | < 5.84 | 0 | 12 | 3.9 |  | Displacement [10]: 92% |
| CC1(C)CCCN(CCCCC2CCCc3ccccc32)C1 (configuration not stated) | < 5.84 |  |  | 0.8 | < 4.03 | pKi [7]: < 5.00 |
| CC1(C)CCCN(CCCC2CCCc3cscc32)C1 (configuration not stated) | < 5.84 |  |  |  | 8.03 |  |
| c1ccc2c(c1)CCCC2CCCN1CCCCC1 (configuration not stated) | < 5.84 |  | 21 |  |  | Displacement [11]: 0%; Displacement [12]: 95% |
| c1cc2c(s1)CCCC2CCCN1CCCCC1 (configuration not stated) |  |  |  |  | < 4.03 |  |
| CCCN(CCC)CCCCC1=CCCc2ccccc21 | 6.45 | 40 | 60 | 3.9 | 5.59 |  |
| COc1ccc2c(c1)C(CCCN1CCCCC1)CCC2 (configuration not stated) | < 5.84 |  |  | 63.2 |  | pKi [7]: < 5.73; Displacement [12]: 88%; Ki [9]: > 5520 nM |
